Test results as given in ChEMBL document CHEMBL4842312, “Phenoxazine nucleoside derivatives with a multiple activity against RNA and DNA viruses” (Eur J Med Chem, 2021).
Converted amounts (≈) assume the structure as drawn.

Columns and labels:
[1] = system: Tick-borne encephalitis virus; experiment: Antiviral activity against Tick-borne encephalitis virus infected in PEK cells assessed as reduction in viral plaque formation incubated for 1 hr by Reed-Muench method; assay type: functional, organism-based
[2] = system: Human alphaherpesvirus 3; experiment: Antiviral activity against thymidine kinase positive Varicella zoster virus; assay type: functional, organism-based
How it was run: (§1)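 Confluent HEL cultures received 100 CCID50 or 20 PFU of virus, with 2 h adsorption before inoculum removal. Cells were then incubated with compound from 100 μM downward. Cytopathicity or plaques were scored once untreated infected controls reached completion.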

[3] = system: Human alphaherpesvirus 3; experiment: Antiviral activity against thymidine kinase deficient Varicella zoster virus; assay type: functional, organism-based; how it was run: as §1
[4] = system: Human betaherpesvirus 5; experiment: Antiviral activity against Human cytomegalovirus AD169; assay type: functional, organism-based; conditions: Human betaherpesvirus 5, AD169; how it was run: as §1
[5] = system: Human betaherpesvirus 5; experiment: Antiviral activity against Human cytomegalovirus Davis; assay type: functional, organism-based; conditions: Human betaherpesvirus 5, Davis; how it was run: as §1
[6] = system: HEL; experiment: Cytotoxicity against human HEL cells assessed as reduction in cell viability measured after 3 days by beckman coulter counting method; assay type: cell-based; conditions: 72 h, time 3 day
How it was run: (§2)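 Cells were seeded at 5 × 10³/well, grown 24 h, then exposed to compound from 100 μM downward for 3 days at 37 °C. Cell number was counted with a Coulter counter.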

[7] = Selectivity index, ratio of CC50 for human HEL cells to EC50 for Antiviral activity against Human cytomegalovirus AD169; assay type: toxicity; conditions: read-out: Ratio CC50/EC50
[8] = Selectivity index, ratio of CC50 for human HEL cells to EC50 for Antiviral activity against Human cytomegalovirus Davis; assay type: toxicity; conditions: read-out: Ratio CC50/EC50
[9] = system: Tick-borne encephalitis virus; experiment: Antiviral activity against Tick-borne encephalitis virus infected in pig PEK cells assessed as reduction in virus plaque formation preincubated with virus for 1 hr followed by cell infection and measured after 1 hr by crystal violet staining based assay; assay type: functional, organism-based
[10] = system: Powassan virus; experiment: Antiviral activity against Powassan virus infected in pig PEK cells assessed as reduction in virus plaque formation preincubated with virus for 1 hr followed by cell infection and measured after 1 hr by crystal violet staining based assay; assay type: functional, organism-based
[11] = system: Omsk hemorrhagic fever virus; experiment: Antiviral activity against Omsk hemorrhagic fever virus infected in pig PEK cells assessed as reduction in virus plaque formation preincubated with virus for 1 hr followed by cell infection and measured after 1 hr by crystal violet staining based assay; assay type: functional, organism-based
[12] = Selectivity index, ratio of CC50 for pig PEK cells to EC50 for Antiviral activity against Tick-borne virus encephalitis infected in pig PEK cells; assay type: toxicity, cell-based; conditions: read-out: Ratio CC50/EC50
[13] = Selectivity index, ratio of CC50 for pig PEK cells to EC50 for Antiviral activity against Powassan virus infected in pig PEK cells; assay type: toxicity, cell-based; conditions: read-out: Ratio CC50/EC50
[14] = Selectivity index, ratio of CC50 for pig PEK cells to EC50 for Antiviral activity against Omsk hemorrhagic fever virus infected in pig PEK cells; assay type: toxicity, cell-based; conditions: read-out: Ratio CC50/EC50
[15] = Cytotoxicity in pig PEK cells assessed as reduction in cell viability measured after 5 days by resazurin dye based assay; set-up: species or system Sus scrofa, Kidney; conditions: 120 h, time 5 day
How it was run: (§3)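 Cells (about 10⁵/well, 5% FBS) were added to two-fold compound dilutions (eight concentrations from 100 μM; DMSO control) and held 5 days at 36.5 °C in CO2. Medium was then replaced with resazurin (25 μg/mL) for 4 h and stopped with SDS. Fluorescence was read at Ex 525 / Em 580–640 nm, with background wells without resazurin subtracted. Done in two replicates; CC50 calculated.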

[16] = system: Chikungunya virus; experiment: Antiviral activity against Chikungunya virus infected in African green monkey Vero cells assessed as reduction in virus plaque formation preincubated with virus for 1 hr followed by cell infection and measured after 1 hr by crystal violet staining based assay; assay type: functional, organism-based
[17] = Selectivity index, ratio of CC50 for African green monkey Vero cells to EC50 for Antiviral activity against Chikungunya virus infected in African green monkey Vero cells; assay type: toxicity; conditions: read-out: Ratio CC50/EC50
[18] = system: Vero; experiment: (§4) Cytotoxicity in African green monkey Vero cells assessed as reduction in cell viability measured after 5 days by resazurin dye based assay; conditions: chlorocebus sabaeus, vero, 120 h; time 5 day; how it was run: as §3
[19] = system: Respiratory syncytial virus; experiment: Antiviral activity against Respiratory syncytial virus assessed as reduction in virus-induced cytopathic effect by MTS assay; assay type: functional, organism-based; conditions: human respiratory syncytial virus
[20] = system: Influenza A virus; experiment: Antiviral activity against Influenza A virus (H1N1) infected in MDCK cells assessed as reduction in cytopathic effect preincubated with cells for 1 hrs followed by viral addition and measured after 24 hrs by Reed-Muench method; assay type: functional, organism-based
How it was run: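 MDCK monolayers were pre-incubated 1 h at 37 °C with 3-fold compound dilutions (from 2 mg/mL DMSO stock), then infected at MOI 1 for 24 h. Supernatant yield was titrated by 10-fold dilutions on fresh MDCK for 72 h. Titre was read by hemagglutination with 1% chicken erythrocytes and calculated by Reed-Muench as TID50 per 100 μL.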

[21] = system: HEp-2; experiment: Cytotoxicity in human Hep2 cells assessed as reduction in cell viability measured after 3 days by beckman coulter counting method; assay type: functional; conditions: HEp-2, 72 h, time 3 day
How it was run: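 Hep2 cells seeded at 5 × 10³ cells/well and allowed to grow 24 h, then exposed to compound dilutions starting at 100 μM for 3 days at 37 °C. Cell number measured by Coulter counter.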

[22] = system: MDCK; experiment: (§5) Cytotoxicity in dog MDCK cells assessed as reduction in cell viability measured after 3 days by beckman coulter counting method; assay type: cell-based, Canis lupus familiaris; conditions: mdck, 72 h, time 3 day; how it was run: as §2
[23] = system: SARS-CoV-2; experiment: Antiviral activity against SARS COV-2 infected in monkey vero cells assessed as reduction in virus-induced cytopathic effect preincubated with virus for 1 hr followed by cell infection and measured after 5 days by microscopic analysis; assay type: functional, organism-based; conditions: Severe acute respiratory syndrome coronavirus 2, Vero
[24] = Selectivity index, ratio of CC50 for human HEL cells to EC50 for antiviral activity against thymidine kinase positive Varicella zoster virus; assay type: toxicity; conditions: read-out: Ratio CC50/EC50
[25] = Selectivity index, ratio of CC50 for human HEL cells to EC50 for antiviral activity against thymidine kinase deficient Varicella zoster virus; assay type: toxicity; conditions: read-out: Ratio CC50/EC50
[26] = Selectivity index, ratio of CC50 for dog MDCK cells to EC50 for Influenza A virus (A/California/07/09(H1N1)) infected in MDCK cells; assay type: toxicity, cell-based; conditions: read-out: Ratio CC50/EC50
[27] = system: Human alphaherpesvirus 3; experiment: Antiviral activity against Varicella zoster virus assessed as inhibition of viral replication; assay type: functional, organism-based
[28] = system: Human alphaherpesvirus 1; experiment: Antiviral activity against Herpes simplex virus 1 infected in HEL cells assessed as reduction in viral plaque formation; assay type: functional; how it was run: as §1
[29] = system: Human alphaherpesvirus 2; experiment: Antiviral activity against Herpes simplex virus 2 infected in HEL cells assessed as reduction in viral plaque formation; assay type: functional; how it was run: as §1
[30] = system: Human alphaherpesvirus 3; experiment: Antiviral activity against Varicella zoster virus infected in HEL cells assessed as reduction in viral plaque formation; assay type: functional; how it was run: as §1
[31] = system: Human betaherpesvirus 5; experiment: Antiviral activity against cytomegalovirus infected in HEL cells assessed as reduction in viral plaque formation; assay type: functional
How it was run: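 Confluent HEL cultures infected with 20 PFU of CMV (AD-169 or Davis), 2 h adsorption, inoculum removed, then compounds added at varying concentrations from 100 μM. Plaques scored once complete in untreated infected controls.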

[32] = as §4; conditions: chlorocebus sabaeus, Vero cells; time 5 day; how it was run: as §3
[33] = as §5; assay type: cell-based, Canis lupus familiaris; conditions: MDCK cells, time 3 day; how it was run: as §2
[34] = Selectivity index, ratio of CC50 for human Hep2 cells to EC50 for Respiratory syncytial virus; assay type: toxicity; conditions: read-out: Ratio CC50/EC50
[35] = system: Human alphaherpesvirus 3; experiment: Antiviral activity against thymidine kinase deficient Varicella zoster virus infected in HEL cells assessed as reduction in viral plaque formation incubated for 2 hrs; assay type: functional, organism-based; conditions: Human alphaherpesvirus 3, HEL; how it was run: as §1
[36] = system: Human alphaherpesvirus 3; experiment: Antiviral activity against wild type Varicella zoster virus infected in HEL cells assessed as reduction in viral plaque formation incubated for 2 hrs; assay type: functional, organism-based; conditions: Human alphaherpesvirus 3, HEL; how it was run: as §1

SMILES | EC50 [2] [µM] | EC50 [3] [µM] | EC50 [4] [µM] | EC50 [5] [µM] | CC50 [6] [µM] | selectivity ratio [8] | EC50 [9] [µM] | EC50 [10] [µM] | selectivity ratio [13] | CC50 [15] [µM] | CC50 [18] [µM] | EC50 [19] [µM] | EC50 [20] [µM] | CC50 [21] [µM] | CC50 [22] [µM] | EC50 [23] [µM] | other results
COc1ccc(C(OC[C@H]2O[C@@H](n3cc4c(nc3=O)Nc3ccccc3O4)C[C@@H]2O)(c2ccccc2)c2ccc(OC)cc2)cc1 | – | – | – | – | – | – | – | – | – | – | – | – | – | – | – | – | EC50 [1]: 0.4 µM
COc1ccc(C(OCCOCn2cc3c(nc2=O)N(C)c2ccccc2O3)(c2ccccc2)c2ccc(OC)cc2)cc1 | > 20 | > 20 | 48.9 | 44.7 | > 100 | > 2 | 16 | 8 | > 12 | > 100 | > 100 | > 100 | 79 | > 100 | > 100 | > 100 | selectivity ratio [7]: > 2; EC50 [11]: 3.1 µM; selectivity ratio [12]: > 6; selectivity ratio [14]: > 32; EC50 [16]: 6.1 µM; selectivity ratio [17]: > 16
CCCCCCCCOc1ccc2c(c1)Nc1nc(=O)n([C@H]3C[C@H](O)[C@@H](CO)O3)cc1O2 | 0.42 | 15.9 | 54.7 | 42.3 | > 100 | > 2 | 2.8 | 1.5 | > 66 | > 100 | > 100 | > 100 | 82 | > 100 | > 100 | > 100 | selectivity ratio [24]: > 238; selectivity ratio [25]: > 6; selectivity ratio [7]: > 2; selectivity ratio [12]: > 35; EC50 [16]: 2.5 µM; selectivity ratio [17]: > 40
CCCCCCCCCCOc1ccc2c(c1)Nc1nc(=O)n([C@H]3C[C@H](O)[C@@H](CO)O3)cc1O2 | 0.68 | 15.2 | > 100 | 10.4 | 50.3 | 5 | 40 | 4.4 | > 22 | > 100 | > 100 | > 100 | 3.4 | > 100 | > 100 | > 100 | selectivity ratio [25]: 3; selectivity ratio [26]: > 29
O=c1[nH]c(=O)n([C@H]2C[C@H](O)[C@@H](CO)O2)cc1/C=C/Br [BRIVUDINE] | 0.034 | 0.42 | – | – | > 300 | – | – | – | – | – | – | – | – | – | – | – | EC50 [27]: 3.4 µM
Cc1cn2c(=O)c3ncn(COC(CO)CO)c3nc2[nH]1 | – | – | – | – | – | – | – | – | – | – | – | – | – | – | – | – | MIC [28]: 0.07 µM (≈ 0.0205 µg/mL); MIC [29]: 0.07 µM (≈ 0.0205 µg/mL); MIC [30]: 14.3 µM (≈ 4.19 µg/mL); MIC [31]: 14.3 µM (≈ 4.19 µg/mL)
O=c1nc2c(cn1[C@H]1C=C[C@@H](O)C1)Oc1ccccc1N2 | > 100 | 64.4 | > 20 | > 100 | > 100 | – | – | – | – | – | – | 11 | – | 80 | – | > 100 | CC50 at 120 h [32]: > 100 µM; CC50 at 72 h [33]: > 100 µM; selectivity ratio [34]: 7
O=c1nc2c(cn1[C@H]1C[C@H](O)[C@@H](CO)O1)Oc1ccccc1N2 | – | – | – | – | – | – | – | – | – | – | – | – | – | – | – | – | EC50 [35]: 10 µM; EC50 [36]: 0.06 µM
Cc1cn2c(=O)c3ncn(COCCO)c3nc2[nH]1 | – | – | – | – | – | – | – | – | – | – | – | – | – | – | – | – | MIC [28]: 1.52 µM (≈ 0.4 µg/mL); MIC [29]: 1.52 µM (≈ 0.4 µg/mL)
